Reference: ChEMBL document CHEMBL1154802, “Antiestrogenic constituents of the Thai medicinal plants Capparis flavicans and Vitex glabrata” (2009)
The source made the active and inactive calls. No cut-off for these calls is given here.

What was measured:
[1] = tested on: MCF7; assay: Antiestrogenic activity in human MCF7 cells assessed as inhibition of E2-enhanced cell proliferation at 0.1 to 100 uM after 96 hrs by alamar blue assay; type: functional
Outline: (§1)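 Cells seeded at 1 × 10^4 per well in phenol red-free RPMI with 5% DCC-treated FBS. E2 was added from a 20 nM solution to give 100 pM and preincubated 1 h at 37 °C, 5% CO2. Compounds were then added at 0.1, 1, 10 and 100 µM for 96 h, with serially diluted tamoxifen as positive control. Antagonism was judged from cell populations. iEqE values were obtained by linear regression over four concentrations.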

[2] = tested on: MCF7; assay: Antiestrogenic activity in human MCF7 cells assessed as drug level causing inhibition of 100 pM E2-enhanced cell proliferation to level equivalent to 10 pM E2 after 96 hrs by alamar blue assay; type: functional; outline: as §1
[3] = tested on: MCF7; assay: Stimulation of human MCF7 cell proliferation up to 100 uM after 96 hrs by alamar blue assay relative to estradiol; type: functional, cell-based
Outline: (§2)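 Compounds were given alone at 0.1, 1, 10 and 100 µM, and stimulation of proliferation was compared with estradiol at 1–100 pM. Cell proliferation assay as in an earlier report.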

[4] = tested on: MCF7; assay: Antiestrogenic activity in human MCF7 cells assessed as drug level causing inhibition of 100 pM E2-enhanced cell proliferation to level equivalent to 1 pM E2 after 96 hrs by alamar blue assay; type: functional; outline: as §1
[5] = tested on: T47D; assay: Antiestrogenic activity in human T47D cells assessed as drug level causing inhibition of 100 pM E2-enhanced cell proliferation to level equivalent to 10 pM E2 after 96 hrs by alamar blue assay; type: functional; outline: as §1
[6] = tested on: MCF7; assay: Antiestrogenic activity in human MCF7 cells assessed as drug level causing inhibition of 100 pM E2-enhanced cell proliferation to level equivalent to 50 pM E2 after 96 hrs by alamar blue assay; type: functional; outline: as §1
[7] = tested on: T47D; assay: Stimulation of human T47D cell proliferation up to 100 uM after 96 hrs by alamar blue assay relative to estradiol; type: functional, cell-based; outline: as §2
[8] = tested on: T47D; assay: Antiestrogenic activity in human T47D cells assessed as drug level causing inhibition of 100 pM E2-enhanced cell proliferation to level equivalent to 1 pM E2 after 96 hrs by alamar blue assay; type: functional; outline: as §1
[9] = tested on: T47D; assay: Antiestrogenic activity in human T47D cells assessed as drug level causing inhibition of 100 pM E2-enhanced cell proliferation to level equivalent to 50 pM E2 after 96 hrs by alamar blue assay; type: functional; outline: as §1
[10] = tested on: T47D; assay: Antiestrogenic activity in human T47D cells assessed as inhibition of E2-enhanced cell proliferation at 0.1 to 100 uM after 96 hrs by alamar blue assay; type: functional; outline: as §1

Row | SMILES | inhibition (INH) [1] [%] | Activity [2] [µM] | Activity [3] | Activity [4] [µM] | Activity [5] [µM] | Activity [6] [µM] | Activity [7] | Activity [8] [µM] | Activity [9] [µM] | inhibition (INH) [10] [%]
1 | COc1cc([C@H]2OC[C@H]3[C@@H]2CO[C@@H]3c2cc(OC)c(O[C@@H]3O[C@H](CO)[C@@H](O)[C@H](O)[C@H]3O)c(OC)c2)ccc1O | >90 | <0.1 | inactive | >100 | 2 | <0.1 | inactive | >100 | <0.1 | –
2 | COc1cc([C@H]2OC[C@H]3[C@@H]2CO[C@@H]3c2cc(OC)c(O[C@@H]3O[C@H](CO)[C@@H](O)[C@H](O)[C@H]3O)c(OC)c2)cc(OC)c1O | – | <0.1 | inactive | <0.1 | 19 | <0.1 | inactive | >100 | <0.1 | –
3 | Oc1ccc([C@H]2OC[C@H]3[C@@H]2CO[C@@H]3c2ccc(O)c(O)c2)cc1O | – | 31 | inactive | 94 | 26 | 0.2 | inactive | 73 | 0.2 | –
4 | COc1cc([C@H]2OC[C@H]3[C@@H]2CO[C@@H]3c2ccc(O[C@@H]3O[C@H](CO)[C@@H](O)[C@H](O)[C@H]3O)c(OC)c2)ccc1O | – | <0.1 | inactive | <0.1 | <0.1 | <0.1 | inactive | >100 | <0.1 | >90
5 | COc1cc([C@H]2Oc3c(OC)cc(/C=C/CO)cc3[C@@H]2CO)ccc1O[C@@H]1O[C@H](CO)[C@@H](O)[C@H](O)[C@H]1O | – | >100 | inactive | >100 | 63 | 0.3 | inactive | >100 | <0.1 | –
6 | COc1cc(C[C@H](CO)[C@@H](CO[C@@H]2O[C@H](CO)[C@@H](O)[C@H](O)[C@H]2O)Cc2cc(OC)c(O)c(OC)c2)cc(OC)c1O | – | 0.8 | inactive | 93 | >100 | <0.1 | inactive | >100 | 0.6 | –
7 | COc1cc([C@H](O[C@@H]2O[C@H](CO)[C@@H](O)[C@H](O)[C@H]2O)[C@@H](CO)Oc2c(OC)cc(/C=C/CO)cc2OC)ccc1O | – | 6 | inactive | >100 | >100 | <0.1 | inactive | >100 | <0.1 | >50
8 | CCCc1ccc(O[C@@H]2O[C@H](CO)[C@@H](O)[C@H](O)[C@H]2O)c(OC)c1 | – | <0.1 | inactive | 0.4 | >100 | <0.1 | inactive | >100 | <0.1 | >50
9 | Nc1ncnc2c1ncn2[C@@H]1O[C@H](CO)[C@@H](O)[C@H]1O [ADENOSINE] | >90 | <0.1 | inactive | >100 | 69 | <0.1 | inactive | >100 | 2 | –
10 | O=c1cc(-c2ccc(O)cc2)oc2cc(O[C@@H]3O[C@H](CO)[C@@H](O)[C@H](O)[C@H]3O)cc(O)c12 [APIGETRIN] | >90 | <0.1 | inactive | >100 | <0.1 | <0.1 | inactive | 2 | <0.1 | –
11 | COc1cc(O)ccc1O[C@@H]1O[C@H](CO[C@@H]2OC[C@@H](O)[C@H](O)[C@H]2O)[C@@H](O)[C@H](O)[C@H]1O [CAPPAROSIDE A] | – | 0.3 | inactive | >100 | >100 | <0.1 | inactive | >100 | <0.1 | >50
12 | OC/C=C/c1ccc2c(c1)O[C@H](c1ccc(O)c(O)c1)[C@@H](CO)O2 [ISOAMERICANOL A] | – | 6 | inactive | >100 | 9 | <0.1 | inactive | >100 | <0.1 | –
13 | COc1cc([C@H]2OC[C@H]3[C@@H]2CO[C@@H]3c2cc(OC)c(O)c(OC)c2)ccc1O[C@@H]1O[C@H](CO)[C@@H](O)[C@H](O)[C@H]1O [ISOEUCOMMIN A] | – | <0.1 | inactive | <0.1 | <0.1 | <0.1 | inactive | >100 | <0.1 | >90
14 | OC[C@H]1O[C@@H](Oc2cc([C@H]3OC[C@]4(O)[C@@H](c5ccc6c(c5)OCO6)OC[C@]34O)ccc2O)[C@H](O)[C@@H](O)[C@@H]1O [KHAINAOSIDE A] | – | <0.1 | inactive | <0.1 | <0.1 | <0.1 | inactive | 3 | <0.1 | –
15 | COc1cc(/C=C/CO)ccc1O[C@@H]1O[C@H](COC(=O)/C=C/c2ccc(O)c(O)c2)[C@@H](O)[C@H](O)[C@H]1O [KHAINAOSIDE C] | – | 4 | inactive | 5 | <0.1 | 4 | inactive | >100 | <0.1 | >90
16 | COc1cc(O[C@@H]2O[C@H](CO)[C@@H](O)[C@H](O)[C@H]2O)cc(OC)c1O [KOABURASIDE] | >90 | <0.1 | inactive | >100 | 37 | <0.1 | inactive | 70 | 2 | –
17 | COc1cc(O)cc(OC)c1O[C@@H]1O[C@H](CO)[C@@H](O)[C@H](O)[C@H]1O [LEONURISIDE] | – | <0.1 | inactive | >100 | 39 | <0.1 | inactive | >100 | 0.4 | –
18 | OC[C@@H]1Oc2ccc([C@H]3OC[C@H]4[C@@H]3CO[C@@H]4c3ccc(O)c(O)c3)cc2O[C@H]1c1ccc(O)c(O)c1 [PRINCEPIN] | – | 4 | inactive | 7 | 1 | 0.3 | inactive | 6 | 0.4 | –
19 | C[C@@H](/C=C/[C@]1(O)[C@]2(C)CO[C@@]1(C)CC(=O)C2)O[C@@H]1O[C@H](CO)[C@@H](O)[C@H](O)[C@H]1O [SPIONOSIDE B] | – | <0.1 | inactive | 15 | 61 | <0.1 | inactive | >100 | 0.2 | –
20 | COc1cc([C@H]2OC[C@H]3[C@@H]2CO[C@@H]3c2cc(OC)c(O)c(OC)c2)cc(OC)c1O [SYRINGARESINOL] | – | 4 | inactive | 5 | 1 | 2 | inactive | 7 | <0.1 | –
21 | COc1cc(O[C@@H]2O[C@H](CO)[C@@H](O)[C@H](O)[C@H]2O)ccc1O [TACHIOSIDE] | – | 0.2 | inactive | >100 | 10 | <0.1 | inactive | >100 | <0.1 | –
22 | CC/C(=C(\c1ccccc1)c1ccc(OCCN(C)C)cc1)c1ccccc1 [TAMOXIFEN] | – | 0.2 | – | 0.4 | 0.7 | 0.1 | – | 9 | 0.1 | –
